This is an account of results in ChEMBL document CHEMBL3271960, “7-Aza analogs of the analgetic agent azabicyclane. Synthesis and pharmacologic analysis” (J Med Chem, 1976).

For series [1], the system named is Mus musculus. The series is described as follows: Convulsant activity in Swiss-Webster Royal Hart mouse at 30 to 100 mg/kg, ip administered as aqueous solution. It counts as ADME, organism-based. Further details: dose 30-100 mg/kg, route intraperitoneal. The settings on record: in vivo. The gist of the method: (§1)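 Male Swiss-Webster Royal Hart mice, groups of ten per dose level, doses up to 300 mg/kg per group. Water-soluble salts were given po or ip as aqueous solutions. Analgesia was tested by Haffner tail clamp and phenylquinone-induced writhing, anti-diarrheal effect as colonic propulsive motility, plus general behaviour observation.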

Series [2] is described as follows: Dissociation constant, pKa of the compound. It counts as physicochemical. Put shortly: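 Apparent pKa* measured in 66% aqueous dimethylformamide at 30° by potentiometric titration of monoperchlorate salts with 0.1 M NaOH, with pH recorded via a combination electrode on a recording titrator.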
The test system of series [3] is Mus musculus. The series is described as follows: Analgesic activity in Swiss-Webster Royal Hart mouse at 20 to 100 mg/kg, po administered as solution in 30% aqueous propylene glycol by phenylquinone-induced writhing test. It counts as functional, organism-based. The gist of the method:
(§2)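 Male Swiss-Webster Royal Hart mice, ten per dose level, doses up to 300 mg/kg per group. Salt was dissolved in 30% aqueous propylene glycol and dosed po or ip. Analgesia was tested by Haffner tail clamp and phenylquinone-induced writhing, anti-diarrheal effect as colonic propulsive motility.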
(In general: In writhing tests, fewer writhes than in controls are read as antinociception.)

For series [4], the system named is Mus musculus. The series is described as follows: Antidiarrheal activity in Swiss-Webster Royal Hart mouse assessed as colonic propulsive motility at 20 to 100 mg/kg, po administered as aqueous solution. In kind it is functional, organism-based. The gist of the method: as §1
Series [5] relates to Mus musculus. Briefly: Analgesic activity in Swiss-Webster Royal Hart mouse at 20 to 100 mg/kg, po administered as aqueous solution by phenylquinone-induced writhing test. In kind it is functional, organism-based. The gist of the method: as §1
Series [6] deals with Mus musculus. Briefly: Antidiarrheal activity in Swiss-Webster Royal Hart mouse assessed as colonic propulsive motility at 20 to 100 mg/kg, po administered as solution in 30% aqueous propylene glycol. In kind it is functional, organism-based. The gist of the method: as §2
The subject of series [7] is Mus musculus. The series is described as follows: Analgesic activity in Swiss-Webster Royal Hart mouse at 20 to 100 mg/kg, po administered as solution in 30% aqueous propylene glycol by Haffner tail clamp test. In kind it is functional, organism-based. Put shortly: as §2
Series [8] has as its system Mus musculus. The series is described as follows: Analgesic activity in Swiss-Webster Royal Hart mouse at 20 to 100 mg/kg, po administered as aqueous solution by Haffner tail clamp test. In kind it is functional, organism-based. Put shortly: as §1
Series [9] concerns Mus musculus. Briefly: Analgesic activity in sc dosed Swiss-Webster Royal Hart mouse after 30 mins by Haffner tail clamp test. In kind it is functional. To be noted: 0.5 h.
Series [10] deals with Mus musculus. The series is described as follows: Antidiarrheal activity in Swiss-Webster Royal Hart mouse assessed as decrease in colonic propulsive motility at 10 mg/kg, ip. In kind it is functional, organism-based. The arrangement: dose 10 mg/kg.
For series [11], the system named is Mus musculus. Briefly: Convulsant activity in Swiss-Webster Royal Hart mouse at 100 to 300 mg/kg, ip administered as aqueous solution. The settings on record: in vivo. It counts as ADME, organism-based. The arrangement: dose 100-300 mg/kg, route intraperitoneal. Put shortly: as §1

The structures appear in SMILES notation. Activity calls are given as the source filed them. The rule behind the calls is not given here.

What is called pKa is the pH at which an ionisable group is half protonated. Higher therefore signals a group that holds its proton tightly. For the compound `CC1(C)C2CCC1(CS(=O)(=O)O)C(=O)C2.CN1C[C@H]2CN(C)C[C@H](C1)[C@@]2(O)c1ccccc1`, the Activity entry in the series on Mus musculus [1] is “Toxic”. The compound also returned a pKa in [2] of 11.7. Further, the outcome in the series on Mus musculus [3], with Mus musculus [4], in the series with Mus musculus [5], in the series with Mus musculus [6], in the series on Mus musculus [7] and in the series on Mus musculus [8] was inactive.

The ED50 is the midpoint of the dose-response relation. `CO[C@]1(c2ccccc2)[C@@H]2CCC[C@H]1CN(C)C2` had an ED50 in the series with Mus musculus [9] of 3.9 mg/kg. Besides, the inhibition entry in the series with Mus musculus [10] was “Active”.

Consider `CCC(=O)OC1(c2ccccc2)C2CN(C)CC1CN(C)C2.CS(=O)(=O)O` (stereo not given), for which the pKa in [2] was 11. Further, in the series with Mus musculus [11], the Activity entry was “Toxic”. For the same compound, the outcome in the series with Mus musculus [3], in the series on Mus musculus [4], in the series with Mus musculus [5], in the series with Mus musculus [6], in the series on Mus musculus [7] and in the series with Mus musculus [8] was inactive.

`COC1(c2ccccc2)C2CN(C)CC1CN(C)C2` (stereo not given) registered a pKa in [2] of 11.7. The outcome in the series on Mus musculus [3], in the series with Mus musculus [4], in the series on Mus musculus [5], in the series on Mus musculus [6], with Mus musculus [7] and in the series with Mus musculus [8] was inactive.
